# Experimental data pooled from the literature.
# Each line is one published result; the experiments were not run side by side.
# Organism: Escherichia coli
# Observed: microbial growth
SMILES,method,strain,time,notes,MIC
CCN(CC)c1ccc(C=NC(=O)c2ccccc2)c(O)c1,broth dilution,ATCC25922,,,> 256 µg/mL
Cc1ccc2[nH]nc(-c3nnc(Nc4ccc(Br)cc4)s3)c2c1,,ATCC25922,,,251 µg/mL
CC1(C)S[C@@H]2[C@H](NC(=O)[C@H](N)c3ccccc3)C(=O)N2[C@H]1C(=O)O,broth dilution,ATCC25922,12 h,,8 µg/mL
Cc1ccc2[nH]nc(-c3nnc(Nc4ccc(F)cc4)s3)c2c1,,ATCC25922,,,51.9 µg/mL
CC(C)(O/N=C(\C(=O)N[C@@H]1C(=O)N2C(C(=O)[O-])=C(C[n+]3ccccc3)CS[C@H]12)c1csc(N)n1)C(=O)O,,,,,0.25 µg/mL
Cc1ccc2[nH]nc(-c3nnc(Nc4cc(Cl)cc(Br)c4)s3)c2c1,,ATCC25922,,,228 µg/mL
CN(Cc1cnc2nc(N)nc(N)c2n1)c1ccc(C(=O)N[C@@H](CCC(=O)O)C(=O)O)cc1,broth dilution,BW25113,18 h,,> 250 µg/mL
C[C@@H](O)[C@H]1C(=O)N2C(C(=O)O)=C(SCCN=CN)C[C@H]12,,,,,≤ 0.25 µg/mL
CCOC(=O)C(C)c1n[nH]c2nc(N)[nH]c(=O)c2c1=O (stereo not drawn),broth dilution,BW25113,18 h,,> 100 µg/mL
N=c1sc(C(=O)c2ccc(Nc3cnccn3)cc2)nn1-c1ccccc1,broth dilution,ATCC10536,,,50 µg/mL
CC1(C)S[C@@H]2[C@H](NC(=O)[C@H](N)c3ccccc3)C(=O)N2[C@H]1C(=O)O,broth dilution,ATCC25922,,,4 µg/mL
COc1ccc(N2N=C(C(C)=O)SC2=C(C#N)C(=O)c2ccc(Nc3cnccn3)cc2)cc1,broth dilution,ATCC10536,,,6.25 µg/mL
COc1ccc2ccc(O)c(/C=N/[C@H]3CCCC[C@H]3/N=C/c3c(O)cccc3F)c2c1,broth dilution,,,,> 40 µM
O=C(O)c1cn(C2CC2)c2cc(N3CCNCC3)c(F)cc2c1=O,broth dilution,ATCC25922,16 h,,0.1 µM
COc1cc2cc(CNCCN3CCN(C)CC3)c(SCc3ccccc3)nc2c(OC)c1OC,broth dilution,,,,> 128 µg/mL
O=C1/C(=C/c2ccc3ccccc3c2O)NC(=S)N1c1ccccc1,broth dilution,ATCC25 ATCC25922,,,16 µg/mL
CO[C@H]1/C=C/O[C@@]2(C)Oc3c(C)c(O)c4c(O)c(c(/C=N/N5CCN(C)CC5)c(O)c4c3C2=O)NC(=O)/C(C)=C\C=C\[C@H](C)[C@H](O)[C@@H](C)[C@@H](O)[C@@H](C)[C@H](OC(C)=O)[C@@H]1C,broth dilution,,,,8 µM
Brc1ccc2nc(SCc3ccccc3)c(CNCc3ccc(CN4CCCC4)cc3)cc2c1,broth dilution,,,,> 128 µg/mL
COc1ccc2ccc(O)c(/C=N/[C@H]3CCCC[C@H]3/N=C/c3ccc(OCCN4CCCCC4)cc3O)c2c1,broth dilution,,,,> 40 µM
CCN1CCC(CCNCc2cc3cc(-c4ccccc4)ccc3nc2SCc2ccccc2)CC1,broth dilution,,,,8 µg/mL
C[C@H]1COc2c(N3CCN(C)CC3)c(F)cc3c(=O)c(C(=O)O)cn1c23,,ATCC25922,,drug-resistant strain,≤ 0.03 µg/mL
CN1CCN(CCNCc2cc3ccccc3nc2SCc2ccccc2)CC1,broth dilution,,,,64 µg/mL
O=C(O)c1cn(C2CC2)c2cc(N3CCNCC3)c(F)cc2c1=O,broth dilution,ATCC25922,,,4 µg/mL
CO/N=C(\C(=O)N[C@@H]1C(=O)N2C(C(=O)O)=CCS[C@H]12)c1csc(N)n1,broth dilution,ATCC25922,,,0.125 µg/mL
COc1cc2cc(CNCCC3CCN(C4CCCC4)CC3)c(SCc3ccccc3)nc2c(OC)c1OC,broth dilution,,,,> 128 µg/mL
CO/N=C(\C(=O)N[C@@H]1C(=O)N2C(C(=O)O)=C(CSc3nc(=O)c(=O)[nH]n3C)CS[C@H]12)c1csc(N)n1,broth dilution,ATCC25922,,,16 µg/mL
COc1ccc(-n2nc(C(=O)c3ccc(Nc4cnccn4)cc3)sc2=N)cc1,broth dilution,ATCC10536,,,12.5 µg/mL
c1ccc(CSc2nc3ccc(-c4ccccc4)cc3cc2CNCc2ccc(CN3CCCC3)cc2)cc1,broth dilution,,,,> 128 µg/mL
CN(C)c1cc(NC(=O)CNC(C)(C)C)c(O)c2c1C[C@H]1C[C@H]3[C@H](N(C)C)C(O)=C(C(N)=O)C(=O)[C@@]3(O)C(O)=C1C2=O,,,,,≤ 0.5 µg/mL
COc1ccc2ccc(O)c(/C=N/[C@H]3CCCC[C@H]3/N=C/c3ccc(-c4ccccc4)cc3O)c2c1,broth dilution,,,,> 40 µM
CCN1CCC(CCNCc2cc3cc(OC)c(OC)c(OC)c3nc2SCc2ccccc2)CC1,broth dilution,,,,> 128 µg/mL
Cc1ccc2[nH]nc(-c3nnc(Nc4ccc(C)c(C)c4)s3)c2c1,,ATCC25922,,,124 µg/mL
[H]/N=C(\N/C(=N/[H])NCCCCCCNC(=N)NC(=N)Nc1ccc(Cl)cc1)Nc1ccc(Cl)cc1,,,,,0.5 µM
COc1ccc(N2N=C(C(=O)c3ccc(Nc4cnccn4)cc3)SC2=C(C#N)C#N)cc1,broth dilution,ATCC10536,,,6.25 µg/mL
Cc1ccc2[nH]nc(-c3nnc(Nc4ccc(Cl)c(Br)c4)s3)c2c1,,ATCC25922,,,247 µg/mL
CCN(CC)c1ccc(C=NNC(=O)c2ccc(Cl)cc2)c(O)c1,broth dilution,ATCC25922,,,> 256 µg/mL
Cc1cc(O)cc(Nc2nnc(-c3n[nH]c4ccc(C)cc34)s2)c1,,ATCC25922,,,176 µg/mL
N#CC(C#N)=C1SC(C(=O)c2ccc(Nc3cnccn3)cc2)=NN1c1ccccc1,broth dilution,ATCC10536,,,50 µg/mL
Cc1ccc2[nH]nc(-c3nnc(Nc4ccc(C(F)(F)F)cc4)s3)c2c1,,ATCC25922,,,43.3 µg/mL
CC(=O)C1=NN(c2ccc([N+](=O)[O-])cc2)C(=C(C#N)C(=O)c2ccc(Nc3cnccn3)cc2)S1,broth dilution,ATCC10536,,,6.25 µg/mL
C[C@H]1COc2c(N3CCN(C)CC3)c(F)cc3c(=O)c(C(=O)O)cn1c23,,,,,≤ 0.12 µg/mL
c1ccc(CSc2nc3ccccc3cc2CNCc2ccc(CN3CCCC3)cc2)cc1,broth dilution,,,,> 128 µg/mL
